Screens from PubChem.
Sampled rows, rich in hits. Any-hit rate of the full collection: about 2.9%.
SENP7 inh: inhibitors of human SENP7 protease. Q9BQF6. recombinant SENP7, Z-RLRGG-aminoluciferin luminescence, 40 min. inhibition, % at 5 µM. 330,000 tested, 1.5% active;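 active means inhibition above about 50% at the single test dose, limit read from the data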;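 further: plate controls were DMSO with enzyme for no effect and no enzyme buffer wells for full effect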
SENP8 block-1: inhibitors of human SENP8 protease; Q96LD8; purified SENP8, Z-RLRGG-aminoluciferin cleavage, luminescence; inhibition, % at 10 µM; 330,000 tested, 1.2% active; AID 2540; in the data active means inhibition above about 50%
HSP90 inh: blocks HSP90-mediated luciferase refolding in reticulocyte lysate; Rabbit reticulocyte lysate, luciferase refolding luminescence, 3 h; inhibition, % at 5.6 µM; 290,000 tested, 0.91% active;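 active means inhibition above the screen-wide mean plus 3 SD, computed separately per campaign, cut at about 16% in these data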;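 further: 0% = DMSO wells and 100% = 60 µM geldanamycin wells; inhibitors lower the luminescence because luciferase stays unfolded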
SENP1 FRET inh: SENP1 (human) catalytic domain inhibition; inhibition, % at 10 µM; 360,000 tested, 0.21% active; AID 624204; recombinant SENP1 catalytic domain, CyPet-SUMO1-YPet FRET cleavage;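 active means inhibition at least 30% at 10 µM, raw YFP signal under a set limit, fluorescence ratio 0.5 to 1.5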;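 further: 0% = enzyme with DMSO and 100% = no enzyme wells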
Target sequence (Q9P0U3 419-644 limits assumed): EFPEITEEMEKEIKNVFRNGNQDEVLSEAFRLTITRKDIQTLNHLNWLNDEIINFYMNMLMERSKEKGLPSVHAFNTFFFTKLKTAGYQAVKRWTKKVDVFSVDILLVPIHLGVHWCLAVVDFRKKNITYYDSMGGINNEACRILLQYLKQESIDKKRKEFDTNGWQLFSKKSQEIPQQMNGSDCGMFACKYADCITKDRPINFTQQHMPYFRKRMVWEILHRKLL
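material = recombinant human SENP1 catalytic domain, His6-tagged | quantity = 20 pM enzyme | reagent = 25 nM SUMO1 FRET substrate | compound dosing = 10 µM single point, 0.5% DMSO | timing = 50 min enzyme reaction, room temperature, light-protected | detection = FRET, CFP and YFP emission | control set = no-enzyme low, enzyme-DMSO high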
SENP8 block-2: inhibitors of human SENP8 protease; Q96LD8; recombinant SENP8, Nedd8 substrate fluorescence; inhibition, % at 20 µM; 360,000 tested, 0.64% active; in the data active means inhibition mostly above about 40%, no sharp cut-off; inactive means mostly below about 27%
SENP6 inh: blocks the human protease SENP6; Recombinant SENP6 catalytic domain, aminoluciferin luminescence; Q9GZR1; AID 2599; inhibition, % at 10 µM; 330,000 tested, 1.8% active;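 active means inhibition above about 50% at the single tested dose, limit read from the data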;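 further: plate controls were DMSO wells with enzyme for no effect and DMSO wells lacking enzyme for full effect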
Target sequence (Q9GZR1 628-1112 limits assumed): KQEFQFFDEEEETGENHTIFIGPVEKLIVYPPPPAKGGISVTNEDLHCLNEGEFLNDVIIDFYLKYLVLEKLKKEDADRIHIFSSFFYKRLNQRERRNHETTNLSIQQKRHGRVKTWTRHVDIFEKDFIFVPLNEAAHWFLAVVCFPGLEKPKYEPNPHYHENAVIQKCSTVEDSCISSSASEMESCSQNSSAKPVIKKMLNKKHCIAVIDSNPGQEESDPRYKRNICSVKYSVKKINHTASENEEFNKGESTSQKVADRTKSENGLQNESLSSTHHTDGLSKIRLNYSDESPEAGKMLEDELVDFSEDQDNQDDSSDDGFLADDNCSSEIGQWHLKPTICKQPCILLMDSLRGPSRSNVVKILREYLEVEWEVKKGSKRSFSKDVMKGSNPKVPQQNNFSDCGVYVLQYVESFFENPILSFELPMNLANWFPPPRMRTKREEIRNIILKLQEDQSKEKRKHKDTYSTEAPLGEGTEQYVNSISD
SENP8 inh conf: confirmation of human SENP8 protease inhibitors | shares compounds with SENP8 block-2 | 1,400 tested, 15% active | purified SENP8, Nedd8-AMC/pro-Nedd8 cleavage fluorescence, 30 min | inhibition, % at 25 µM; in the data active means inhibition mostly above about 39%, no sharp cut-off; inactive means mostly below about 34%
Numbers without * were called inactive; . = not tested or not shown.

SMILES	SENP7 inh	SENP8 block-1	HSP90 inh	SENP1 FRET inh	SENP8 block-2	SENP6 inh	SENP8 inh conf
COc1ccc(-c2[nH][nH]c(=O)c2NC(=O)c2ccccn2)cc1	.	.	.	2.6	41.6*	.	31.3
N#C/C(=C\c1ccc(O)c(Br)c1)C(=O)N1CCCCC1	13.2	-1.5	1.0	-150.4	-21.9	7.3	.
CC(C)(C)c1ccc2c(c1)OC(C(=O)N/N=C/c1ccc([N+](=O)[O-])o1)CO2 (stereo not given)	9.7	2.2	3.0	-50.0	44.4*	1.5	15.1
CSc1nncc(/C(C)=N\Nc2ccccc2C)n1	11.0	4.1	0.9	-0.8	53.9*	-2.6	15.1
Cc1ccc(C)c(NC(=S)/C(=C(\[O-])c2ccc(Cl)s2)[n+]2ccccc2)c1	-0.5	-2.3	1.3	-6.4	69.2*	38.1	41.0
CCn1c(CCNC(=O)c2cccs2)nnc1SCC(=O)c1ccc(OC)cc1	-5.0	-4.9	0.8	2.4	9.2	-0.3	.
Cc1ccc2c(c1)/C(=N/OC(=O)c1ccc(F)cc1)CCS2	4.8	-13.7	1.1	-1.3	-62.8	9.0	.
O=C(COc1ccc2c(c1)OCO2)Nc1cccc(F)c1	32.1	29.0	2.3	1.1	4.3	45.1	.
Nc1nc(NCCOCCO)nc(NC2CCCCC2)c1[N+](=O)[O-]	-0.4	-1.5	5.0	-1.5	46.6*	-0.5	-1.4
O=C(NNc1cccc(Cl)n1)Nc1ccc(Cl)cc1	-10.4	-6.4	-11.3	2.2	-2.0	11.3	.
CCC(CO)Oc1cc(NCc2cccc(C)c2)c2ncn(C(C)C)c2c1 (stereo not given)	10.1	2.6	.	1.2	41.7*	-4.6	54.5*
Cc1cccc(N2C(=O)C(Cl)=C(N3CCOCC3)C2=O)c1	-12.3	-4.3	1.8	6.0	46.1*	-0.1	2.0
Cc1[nH][nH]c(=O)c1C(c1c(C)[nH][nH]c1=O)c1cn(Cc2ccc(F)cc2)c2ccccc12	.	.	2.3	-2.1	76.8*	.	73.1*
COc1cccc(C2=Nc3cccc4cccc(c34)N2)c1	6.3	-3.7	3.0	-8.2	14.8	-11.8	.
Cc1nc2c(C(=O)Nc3ccc(N4CCCC(O)C4)cc3)snc2c(=O)[nH]1 (stereo not given)	-4.7	-1.4	0.3	3.1	57.0*	-2.0	-3.9
CC1C(=O)Nc2ccc(S(=O)(=O)N3CCN(c4cccc(C(F)(F)F)c4)CC3)cc2NC1=O (stereo not given)	-4.5	-2.6	-0.8	-1.0	6.6	0.6	.
COc1cccc(/C=N/NC(=O)CNC(=O)c2ccc(S(=O)(=O)N3CCCC3)cc2)c1OC	-6.7	1.1	-6.4	2.5	-52.2	-5.0	.
Cc1csc(Nc2ccc(C(=O)O)cc2)n1	-11.6	-10.8	1.0	3.4	-6.9	-3.7	.
O=C(COC(=O)c1cc([N+](=O)[O-])ccc1N1CCOCC1)Nc1cccc(F)c1	-17.1	-12.5	3.2	0.9	15.1	-10.3	.
CCCCCCN1C=CC=C/C1=C\C=C(C#N)C#N	-9.2	-5.2	-0.9	-13.4	42.6*	-7.5	29.0
CC(CCCC(C)(C)O)CC1C2=C(CCCC2=O)OC2=C1C(=O)CCC2 (stereo not given)	-1.1	6.8	1.1	-0.8	14.4	-3.1	.
Cc1ccccc1-c1cnc(C(O)c2ccc(C(C)(C)C)cc2)[nH]1 (stereo not given)	.	.	.	-1.4	25.0	.	.
CCOc1ccc(OCC(=O)Nc2ccc(S(=O)(=O)Nc3cc(C)nc(C)n3)cc2)cc1	-4.6	-1.8	-5.2	-1.5	42.1*	-11.0	5.2
COc1ccc(C2N=C(c3ccccc3)NC(c3ccccc3)=N2)cc1	-3.2	-3.3	1.9	2.1	7.0	-49.1	.
Cc1nc2c(O)c3c(c(O)c2nc1C)C1C=CC3CC1	.	.	.	-0.2	41.5*	.	7.2
SMILES	SENP7 inh	SENP8 block-1	HSP90 inh	SENP1 FRET inh	SENP8 block-2	SENP6 inh	SENP8 inh conf
CCC(=O)N1CCN(c2ccc(NC(=O)c3ccc([N+](=O)[O-])o3)cc2)CC1	.	.	5.4	-1.3	42.6*	.	26.3
O=C(Nc1ccc2c(c1)OCCO2)C1CCN(S(=O)(=O)Cc2ccccc2)CC1	-10.2	-17.7	-3.5	1.5	28.4	-37.8	.
COC(=O)c1ccccc1NS(=O)(=O)c1ccc(Cl)nc1	5.9	-0.5	1.8	1.4	-28.1	18.0	.
O=C(Cn1ncc(Cl)c(Cl)c1=O)Nc1ccc2c(c1)OCO2	13.2	-1.6	.	0.0	13.6	8.6	.
O=C(NCc1ccccc1)c1ccccc1	.	.	.	1.9	62.2*	.	18.4
c1ccc(-c2nnc(-c3ccncc3)o2)cc1	-6.4	-1.6	-2.2	0.2	39.2	5.9	.
CCOC(=O)C1=CC[C@H]2c3c(c4ccccc4n3C)C(=O)C1N2C(=O)OC(C)(C)C	4.7	0.5	.	-1.1	11.9	0.1	.
Nc1ccc2oc(-c3cc(Br)ccc3Cl)nc2c1	7.9	-0.9	4.6	-23.3	-99.8	11.3	.
Nc1cc(N)nc(CS)n1	-5.0	-6.5	10.8	1.4	11.0	-19.2	.
OC[C@H]1O[C@H](OCc2ccccc2)[C@H](O[C@@H]2OC[C@@H](O)[C@H](O)[C@H]2O)[C@@H](O)[C@@H]1O	-3.8	-4.2	.	-0.4	41.9*	-6.5	10.8
COc1cc(OC)c(NC(=O)[C@@H]2CCC(=O)N2C2OC(=O)c3c2ccc(OC)c3OC)cc1Cl (stereo not given in full)	-10.0	0.9	0.3	-2.7	51.2*	-1.6	7.3
CCC(=O)c1ccc(OCc2cn(CC(=O)c3ccc(O)cc3)nn2)cc1	.	.	.	2.0	32.4*	.	40.6*
O=C(COc1ccccc1Cl)N(Cc1cccs1)C1CCS(=O)(=O)C1 (stereo not given)	-2.7	0.6	-6.6	2.5	13.1	-12.1	.
O=C(Nc1c(-c2ccccc2)[nH][nH]c1=O)c1ccco1	.	.	.	0.6	64.2*	.	17.6
CC(C)N1CC2(CC(c3ccccc3C(F)(F)F)=NO2)CN1C(=O)c1ccc(C(C)(C)C)cc1 (stereo not given)	.	.	.	1.5	7.3	.	.
CCC(=O)NC(c1cccs1)c1cc([N+](=O)[O-])c2cccnc2c1OC (stereo not given)	.	.	.	10.2	95.9*	.	34.0
CC(C)(C)C(=O)N1CCN(c2ccc(NC(=O)c3ccc([N+](=O)[O-])o3)cc2)CC1	11.9	5.9	4.6	-0.7	48.2*	12.2	26.6
CCc1ccc2c(c1)c1nc(C)sc1n2CC	8.8	9.2	7.5	3.6	95.7*	20.4	15.0
COc1ccc(OCCOc2ccc(/C=C3\C(=N)N4N=C(C)SC4=NC3=O)cc2)cc1	0.4	19.9	.	-2.2	13.8	-7.7	.
Cc1cccc(CCNS(=O)(=O)c2ccc3c(c2)NC(=O)C(C)S3)c1 (stereo not given)	9.4	-5.1	2.1	1.0	-4.8	4.7	.
O=C(O)c1c(N2CCCCC2)ccc([N+](=O)[O-])c1N1CCCCC1	7.4	-1.9	1.7	1.2	40.3*	-4.1	23.0
COc1ccc(S(=O)(=O)N2CCOCC2)cc1NC(=O)CSc1nnnn1C1CC1	5.5	-1.6	.	0.1	2.6	-1.9	.
